Measurements collected from several papers.
Lines come from different studies, so protocols differ.
Target: Ephrin type-A receptor 1 (EPHA1, Homo sapiens, UniProt P21709)
Residues used in one study (P21709 26-976): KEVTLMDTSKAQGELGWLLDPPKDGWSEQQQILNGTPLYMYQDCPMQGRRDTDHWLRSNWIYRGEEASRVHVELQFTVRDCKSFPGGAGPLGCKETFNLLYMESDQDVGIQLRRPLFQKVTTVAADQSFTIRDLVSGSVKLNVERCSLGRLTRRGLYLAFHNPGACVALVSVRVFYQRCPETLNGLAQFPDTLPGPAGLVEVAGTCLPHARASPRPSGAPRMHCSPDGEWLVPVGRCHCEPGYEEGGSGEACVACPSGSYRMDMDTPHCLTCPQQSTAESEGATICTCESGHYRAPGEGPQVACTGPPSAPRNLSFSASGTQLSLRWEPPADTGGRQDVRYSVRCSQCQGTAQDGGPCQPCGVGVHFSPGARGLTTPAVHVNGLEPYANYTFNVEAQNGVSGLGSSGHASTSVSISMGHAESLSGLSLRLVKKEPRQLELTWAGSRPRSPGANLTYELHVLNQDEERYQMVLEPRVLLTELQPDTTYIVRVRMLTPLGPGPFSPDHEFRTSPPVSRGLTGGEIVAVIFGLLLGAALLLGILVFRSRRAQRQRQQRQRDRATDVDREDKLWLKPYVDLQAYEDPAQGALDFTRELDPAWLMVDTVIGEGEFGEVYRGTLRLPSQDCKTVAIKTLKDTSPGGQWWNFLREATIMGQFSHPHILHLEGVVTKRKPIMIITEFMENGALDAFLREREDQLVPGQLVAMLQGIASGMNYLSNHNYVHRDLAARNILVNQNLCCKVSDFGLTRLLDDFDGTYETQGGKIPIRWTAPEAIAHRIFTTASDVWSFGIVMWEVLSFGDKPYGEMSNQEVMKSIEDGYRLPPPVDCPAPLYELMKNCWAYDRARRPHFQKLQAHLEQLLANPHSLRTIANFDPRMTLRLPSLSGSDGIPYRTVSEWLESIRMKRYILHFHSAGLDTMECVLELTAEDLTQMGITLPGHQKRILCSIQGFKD

Structure (SMILES)	assay	setting	endpoint	result
C=CC(=O)N1CCC([C@@H]2CCNc3c(C(N)=O)c(-c4ccc(Oc5ccccc5)cc4)nn32)CC1	cell-free assay	1 µM	inhibition	25%
C1=C/COCc2cc(ccc2OCCN2CCCC2)Nc2nccc(n2)-c2cccc(c2)COC/1	binding	0.1 µM	remaining binding	93%
CN1CCN(C(=O)c2ccc(NC(=O)Nc3ccc(N(C)c4ccnc(Nc5ccc(CS(C)(=O)=O)cc5)n4)cc3)cc2)CC1	binding, competition with immobilised ligand	1 µM	remaining binding	56%
CC(C)S(=O)(=O)c1ccc2nccc(Nc3ccc4sc(C5CCCC5)nc4c3)c2c1	enzyme activity, inhibitor	1 µM	activity vs control	100%
CC#CC(=O)N1CCC[C@H]1c1nc(-c2ccc(C(=O)Nc3ccccn3)cc2)c2c(N)nccn12	enzyme activity, inhibitor	1 µM	inhibition	25%
COc1ccc2oc(-c3ccc4nc(N)oc4c3)c/c(=N\c3ccccc3NC(=O)CCN)c2c1	binding	1 µM	remaining binding	101%
CCCCC(=O)Nc1ccc(-c2ccc3ncn(CCC)c(=O)c3c2)cn1	binding, competition with immobilised ligand	0.5 µM	remaining binding	80%
Cc1ccc(NC(=O)c2ccnc(C(F)(F)F)c2)cc1-c1cc(OCCO)nc(N2CCOCC2)c1	binding, competition with immobilised ligand	1 µM	remaining binding	83%
